Assay results as given in ChEMBL document CHEMBL1157852, “Modulation of doxorubicin activity in cancer cells by conjugation with fatty acyl and terpenyl hydrazones” (Eur J Med Chem, 2010).
pIC50: −log10 of the molar value. Calls of active or inactive are those of the source. The rule behind the calls is not given here.

Legend:
HL-60 [1] = test: Induction of apoptosis in human HL60 cells assessed as appearance of intact mitochondria in cytosol at 5 uM after 6 hrs using JC1 dye relative to control; assay type: functional
In short: (§1)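 Mitochondrial membrane potential measured with JC-1. Cells exposed to 5 µM compound for 6 or 18 h, pelleted at 400 g, stained with 0.2× JC-1 at 37 °C for 15 min (HL-60) or 35 min (518A2), washed and resuspended in PBS. Red fluorescence (ex 585/em 590 nm) and green (ex 510/em 527 nm) read; red/green ratio relative to untreated controls (100%). Mean ± SD, four independent experiments.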

[2] = Cytotoxicity against human 518A2 cells after 24 hrs by MTT assay; assay type: functional, cell-based; conditions: 518A2, 24 h
In short: (§2)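 MTT assay. Cells seeded and cultured 24 h, then exposed to compound for 24, 48 or 72 h. MTT added to a final 0.05% (HL-60, 518A2) or 0.1% (KB-V1, MCF-7) for 2 h. Formazan dissolved in 10% SDS/DMSO with 0.6% acetic acid; absorbance read at 570 nm against 630 nm background. Viability taken relative to untreated controls (100%). IC50 from concentration-response curves, mean ± SD of four independent experiments.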

518A2 [3] = test: Induction of apoptosis in human 518A2 cells assessed as increase of ratio of Bax to Bcl-2 mRNA expression at 5 uM after 6 to 18 hrs by RT-PCR analysis; assay type: functional, cell-based
In short: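 518A2 cells exposed to 5 µM compound for 6 h or 18 h. bax and bcl-2 mRNA quantified by real-time PCR, normalised to GAPDH, and expressed as the bax/bcl-2 ratio.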

HL-60 [4] = test: Induction of apoptosis in human HL60 cells assessed as appearance of intact mitochondria in cytosol at 5 uM after 18 hrs using JC1 dye relative to control; assay type: functional; in short: as §1
MCF7 [5] = test: Cytotoxicity against human topotecan-resistant MCF7 cells after 72 hrs by MTT assay in presence of […] BCRP inhibitor fumitremorgin C; assay type: functional, cell-based; conditions: MCF7, 72 h
In short: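 MCF-7/Topo cells grown in E-MEM with 2.2 g/L NaHCO₃, 110 mg/L sodium pyruvate and 5% FCS. Cells were seeded, cultured 24 h, given fumitremorgin C, then exposed to compound for 72 h. MTT was added (final 0.1%) for 2 h, medium discarded, and formazan dissolved in 10% SDS/DMSO with 0.6% acetic acid. A570 (630 background) read versus untreated controls; IC50 from concentration-response curves; four independent experiments, mean ± SD.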

HL-60 [6] = test: Cytotoxicity against human HL60 cells assessed as increase in ROS production at 5 uM after 72 hrs by NBT reduction assay relative to control; assay type: functional
In short: (§3)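 NBT assay. HL-60 cells (0.5×10⁶/mL) or trypsinised 518A2 cells (5×10⁴/mL) pre-incubated 24 h at 37 °C, then given compound at a final 5 µM for 24 or 72 h. Medium removed; cells incubated with 0.1% NBT for 1 h (HL-60) or 4 h (518A2). Diformazan dissolved in 2 M KOH/DMSO; A630 read against 405 nm. Given as % of untreated controls; double quadruplicates.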

[7] = Ratio of compound IC50 to doxorubicin IC50 for human doxorubicin-resistant KBV1 cells; assay type: functional
Nucleic Acid = test: Binding affinity to Escherichia coli pBR322 DNA assessed as effect on DNA electrophoretic mobility at 5 to 25 uM after 24 hrs; assay type: nucleic-acid assay
In short: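 pBR322 plasmid DNA from a TE stock incubated with compound at 0, 5, 10 and 25 µM, in the dark at 37 °C for 24 h. Samples run on 1% agarose gel in 0.5× TBE for 4 h at 66 V. Read-out: shifts in mobility of the open circular and covalently closed circular forms.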

HL-60 [8] = test: Induction of apoptosis in human HL60 cells assessed as increase of caspase 3 activity at 5 uM after 4 hrs by luminometric assay; assay type: functional, cell-based
In short: (§4)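 HL-60 and 518A2 cells treated with 5 µM compound and sampled at intervals from 1 to 24 h. Lysed in 50 mM Tris-HCl pH 7.4, 150 mM NaCl, 1% Triton X-100 with protease inhibitors for 15 min at 4 °C, spun at 800 g. Protein measured by Bradford. Caspase-3/7, -8 and -9 activities read with luminogenic peptide substrates; reported as relative luminescence.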

HL-60 [9] = test: Cytotoxicity against human HL60 cells after 72 hrs by MTT assay; assay type: functional, cell-based; conditions: HL-60, 72 h; in short: as §2
[10] = Cytotoxicity against human 518A2 cells assessed as increase in ROS production at 5 uM after 24 hrs by NBT reduction assay relative to control; assay type: functional; in short: as §3
[11] = Cytotoxicity against human doxorubicin-resistant KBV1 cells by MTT assay; assay type: functional, KB-V1
MCF7 [12] = test: Ratio of compound IC50 to doxorubicin IC50 for human doxorubicin-resistant MCF7 cells; assay type: functional
[13] = Cytotoxicity against human vinblastine-resistant KBV1 cells after 72 hrs by MTT assay; assay type: functional, cell-based; conditions: KB-V1, 72 h; in short: as §2
518A2 [14] = test: Induction of apoptosis in human 518A2 cells assessed as increase of caspase 9 activity at 5 uM after 8 to 12 hrs by luminometric assay; assay type: functional, cell-based; in short: as §4
HL-60 [15] = test: Induction of apoptosis in human HL60 cells assessed as increase of caspase 9 activity at 5 uM after 8 hrs by luminometric assay; assay type: functional, cell-based
In short: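 HL-60 leukaemia cells were treated with test compound and sampled at intervals from 1 to 24 h. Protein was measured by Bradford. Caspase-9 (Caspase-Glo 8 for line 1) was read from a luminogenic peptide substrate as relative luminescence.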

MCF7 [16] = test: Cytotoxicity against human topotecan-resistant MCF7 cells after 72 hrs by MTT assay; assay type: functional, cell-based; conditions: MCF7, 72 h; in short: as §2
[17] = Cytotoxicity against human 518A2 cells after 72 hrs by MTT assay; assay type: functional, cell-based; conditions: 518A2, 72 h; in short: as §2
HL-60 [18] = test: Induction of apoptosis in human HL60 cells assessed as increase of caspase 8 activity at 5 uM after 4 to 24 hrs by luminometric assay; assay type: functional, cell-based; in short: as §4
HL-60 [19] = test: Induction of apoptosis in human HL60 cells assessed as DNA ladder formation at 5 uM after 24 hrs by agarose gel electrophoresis; assay type: functional, cell-based
In short: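 HL-60 cells incubated with 5 µM compound for 24 h, then examined for DNA ladder patterns.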

HL-60 [20] = test: Cytotoxicity against human HL60 cells assessed as increase in ROS production at 5 uM after 24 hrs by NBT reduction assay relative to control; assay type: functional; in short: as §3
MCF7 [21] = test: Cytotoxicity against human topotecan-resistant MCF7 cells after 24 hrs by MTT assay; assay type: functional, cell-based; conditions: MCF7, 24 h; in short: as §2
[22] = Cytotoxicity against human vinblastine-resistant KBV1 cells after 72 hrs by MTT assay in presence of 24 mM ABC transporter inhibitor verapamil hydrochloride; assay type: functional, cell-based; conditions: KB-V1, 72 h, in the assay text read “24 uM” for “24 mM”
In short: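 MTT viability assay on P-gp-overexpressing KB-V1/Vbl cells with 24 µM verapamil hydrochloride added before the compound; 72 h exposure. Formazan read at 570/630 nm relative to untreated controls. IC50 from concentration-response curves, mean ± SD of four independent experiments.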

HL-60 [23] = test: Induction of apoptosis in human HL60 cells assessed as increase of caspase 3 activity at 5 uM after 12 hrs by luminometric assay; assay type: functional, cell-based; in short: as §4
MCF7 [24] = test: Cytotoxicity against human topotecan-resistant MCF7 cells after 48 hrs by MTT assay; assay type: functional, cell-based; conditions: MCF7, 48 h; in short: as §2

For `COc1cccc2c1C(=O)c1c(O)c3c(c(O)c1C2=O)C[C@@](O)(/C(CO)=N/NC(=O)CCCCCCCCCCC(=O)O[C@@H]1C[C@H](C)CC[C@H]1C(C)C)C[C@@H]3O[C@H]1C[C@H](N)[C@H](O)[C@H](C)O1.Cl`, which Activity (HL-60 [1]) is on record?
The Activity was 90%.

What about the pIC50 [2] of the same compound?
The pIC50 was 6.64.

And the Activity (518A2 [3])?
The Activity was “Active”.

What about the Activity (HL-60 [4]) of the same compound?
Its Activity is 23%.

What about the pIC50 (MCF7 [5]) of the same compound?
The pIC50 was 7.05.

And the Activity (HL-60 [6])?
Its Activity is 5.9%.

And the “Ratio IC50” value [7]?
Its value is 1.6.

What about the Activity (Nucleic Acid) of the same compound?
Its Activity is “Active”.

What about the Activity (HL-60 [8]) of the same compound?
The Activity was “Active”.

And the pIC50 (HL-60 [9])?
The pIC50 was 6.96.

And the Activity [10]?
Its Activity is 3.3%.

And the Activity [11]?
The Activity was 200 nM.

What about the “Ratio IC50” value (MCF7 [12]) of the same compound?
Its value is 1.6.

What about the pIC50 [13] of the same compound?
Its pIC50 is 5.06.

And the Activity (518A2 [14])?
The Activity was “Active”.

What about the Activity (HL-60 [15]) of the same compound?
Its Activity is “Active”.

What about the pIC50 (MCF7 [16]) of the same compound?
Its pIC50 is 5.59.

And the pIC50 [17]?
The pIC50 was 7.22.

What about the Activity (HL-60 [18]) of the same compound?
The Activity was “Active”.

And the Activity (HL-60 [19])?
Its Activity is “Active”.

What about the Activity (HL-60 [20]) of the same compound?
The Activity was 3.8%.

What about the pIC50 (MCF7 [21]) of the same compound?
Its pIC50 is 5.15.

What about the pIC50 [22] of the same compound?
Its pIC50 is 6.17.

What about the Activity (HL-60 [23]) of the same compound?
Its Activity is “Active”.

And the pIC50 (MCF7 [24])?
The pIC50 was 5.59.
